# ChEMBL document CHEMBL1165950, “Design and synthesis of new potent anticancer pyrazoles with high FLT3 kinase inhibitory selectivity” (Bioorg Med Chem, 2010)
# Experiments:
# Assay type in all cases: functional
# [1] = Cytotoxicity against human […] cells assessed as cell growth at 10 uM; details: read-out: Activity
# How it was run: (§1)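 NCI-60 screen: cells grown in RPMI 1640 with 5% FBS and 2 mM L-glutamine, plated at 5000–40,000 cells/well according to doubling time, and preincubated 24 h at 37 °C, 5% CO2. The single 10 µM dose (DMSO stock) was added, then incubated 48 h. Cells were TCA-fixed and stained with 0.4% SRB, read at 515 nm, and growth % calculated against time-zero and control plates.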
# T47D = assay: Cytotoxicity against human T47D cells assessed as cell growth at 10 uM; details: read-out: Activity; how it was run: as §1
# EKVX = assay: Cytotoxicity against human EKVX cells assessed as cell growth at 10 uM; details: read-out: Activity
# How it was run: (§2)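 Single-dose NCI-60 screen at 10 µM. Cells were grown in RPMI 1640 with 5% FBS and 2 mM L-glutamine, then treated for 48 h at 37 °C. Protein was measured by SRB staining with absorbance at 515 nm. Percentage growth was recorded, and inhibition percentage was calculated as 100 minus growth percentage.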
# CAKI-1 = assay: Cytotoxicity against human Caki1 cells assessed as cell growth at 10 uM; details: read-out: Activity; how it was run: as §2
# MOLT-4 = assay: Cytotoxicity against human MOLT4 cells assessed as cell growth at 10 uM; details: read-out: Activity; how it was run: as §1
# UACC-257 = assay: Cytotoxicity against human UACC257 cells assessed as cell growth at 10 uM; details: read-out: Activity; how it was run: as §1
# MCF7 = assay: Cytotoxicity against human MCF7 cells assessed as cell growth at 10 uM; details: read-out: Activity; how it was run: as §1
# NCI/ADR-RES = assay: Cytotoxicity against human NCI/ADR-RES cells assessed as cell growth at 10 uM; details: read-out: Activity; how it was run: as §1
# OVCAR-3 = assay: Cytotoxicity against human OVCAR-3 cells assessed as cell growth at 10 uM; details: read-out: Activity; how it was run: as §1
# OVCAR-8 = assay: Cytotoxicity against human OVCAR8 cells assessed as cell growth at 10 uM; details: read-out: Activity; how it was run: as §1
# CCRF-CEM = assay: Cytotoxicity against human CCRF-CEM cells assessed as cell growth at 10 uM; details: read-out: Activity; how it was run: as §2
# SNB-75 = assay: Cytotoxicity against human SNB75 cells assessed as cell growth at 10 uM; details: read-out: Activity; how it was run: as §1
# ACHN = assay: Cytotoxicity against human ACHN cells assessed as cell growth at 10 uM; details: read-out: Activity; how it was run: as §2
# SNB-19 = assay: Cytotoxicity against human SNB19 cells assessed as cell growth at 10 uM; details: read-out: Activity; how it was run: as §1
# OVCAR-4 = assay: Cytotoxicity against human OVCAR4 cells assessed as cell growth at 10 uM; details: read-out: Activity; how it was run: as §1
# HL-60(TB) = assay: Cytotoxicity against human HL-60(TB) cells assessed as cell growth at 10 uM; details: read-out: Activity
# How it was run: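 NCI 60-cell panel screen at a single concentration of 10 µM. Cells are grown in RPMI 1640 with 5% FBS and 2 mM L-glutamine and read by SRB protein staining at 515 nm. Percent growth is measured relative to time-zero and untreated controls; inhibition % is 100 minus growth %.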
# UO-31 = assay: Cytotoxicity against human UO31 cells assessed as cell growth at 10 uM; details: read-out: Activity; how it was run: as §1
# COLO 205 = assay: Cytotoxicity against human COLO205 cells assessed as cell growth at 10 uM; details: read-out: Activity; how it was run: as §2
# SK-MEL-5 = assay: Cytotoxicity against human SK-MEL-5 cells assessed as cell growth at 10 uM; details: read-out: Activity; how it was run: as §1
# SR = assay: Cytotoxicity against human SR cells assessed as cell growth at 10 uM; details: read-out: Activity; how it was run: as §1
# [2] = Growth inhibition of human NCI60 cells at 10 uM after 48 hrs by sulforhodamine B assay relative to control; details: NCI60, 48 h, read-out: GI
# How it was run: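 Single-dose NCI screen at 10 µM across the 60-line panel, 48 h exposure at 37 °C after a 24 h preincubation. Adherent cells were fixed with cold TCA and stained with 0.4% SRB, and absorbance was read at 515 nm. Inhibition % was taken as 100 minus growth %, and the mean across all lines was reported.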
# SF-268 = assay: Cytotoxicity against human SF268 cells assessed as cell growth at 10 uM; details: read-out: Activity; how it was run: as §1
# MDA-MB-468 = assay: Cytotoxicity against human MDA-MB-468 cells assessed as cell growth at 10 uM; details: read-out: Activity; how it was run: as §1
# NCI-H322M = assay: Cytotoxicity against human NCI-H322M cells assessed as cell growth at 10 uM; details: read-out: Activity; how it was run: as §1
# KM12 = assay: Cytotoxicity against human KM12 cells assessed as cell growth at 10 uM; details: read-out: Activity; how it was run: as §1
# M14 = assay: Cytotoxicity against human M14 cells assessed as cell growth at 10 uM; details: read-out: Activity; how it was run: as §1
# NCI-H460 = assay: Cytotoxicity against human NCI-H460 cells assessed as cell growth at 10 uM; details: read-out: Activity; how it was run: as §1
# SF-539 = assay: Cytotoxicity against human SF539 cells assessed as cell growth at 10 uM; details: read-out: Activity; how it was run: as §1
# 786-0 = assay: Cytotoxicity against human 786-0 cells assessed as cell growth at 10 uM; details: read-out: Activity; how it was run: as §2
# [3] = Cytotoxicity against human Hs 578T cells assessed as cell growth at 10 uM; details: read-out: Activity; how it was run: as §2
structure (smiles),measurement,setting,value
COc1cc(C)cc(-c2nn(CC#N)cc2-c2ccnc(-c3ccc(Oc4ccccc4)cc3)c2)c1,growth at 10 µM,[1],83%
same,growth at 10 µM,T47D,20.1%
same,growth at 10 µM,EKVX,98.2%
same,growth at 10 µM,CAKI-1,78.7%
same,growth at 10 µM,MOLT-4,73.7%
same,growth at 10 µM,UACC-257,91.6%
same,growth at 10 µM,MCF7,72.1%
same,growth at 10 µM,NCI/ADR-RES,80.3%
same,growth at 10 µM,OVCAR-3,109%
same,growth at 10 µM,OVCAR-8,84.4%
same,growth at 10 µM,CCRF-CEM,91.3%
same,growth at 10 µM,SNB-75,74.4%
same,growth at 10 µM,ACHN,85.4%
same,growth at 10 µM,SNB-19,88.5%
same,growth at 10 µM,OVCAR-4,82.9%
same,growth at 10 µM,HL-60(TB),91.2%
same,growth at 10 µM,UO-31,84.8%
same,growth at 10 µM,COLO 205,98.6%
same,growth at 10 µM,SK-MEL-5,53.8%
same,growth at 10 µM,SR,95.8%
same,inhibition of growth at 10 µM,[2],13.5%
same,growth at 10 µM,SF-268,96.9%
same,growth at 10 µM,MDA-MB-468,23.6%
same,growth at 10 µM,NCI-H322M,96.3%
same,growth at 10 µM,KM12,100%
same,growth at 10 µM,M14,102%
same,growth at 10 µM,NCI-H460,106%
same,growth at 10 µM,SF-539,95.3%
same,growth at 10 µM,786-0,95%
same,growth at 10 µM,[3],94.3%
